Measurements taken from ChEMBL document CHEMBL1151177, “Antiviral flavonoids from the seeds of Aesculus chinensis” (J Nat Prod, 2004).
Converted amounts (≈) assume the structure as drawn.

Tests used:
Influenza A virus = experiment: Antiviral activity against influenza virus type A H1N1 in MDCK cells assessed as inhibition of virus-induced cytopathic effect; type: functional, organism-based
Outline: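 Two-fold serial dilutions were applied to cell monolayers, starting at the maximal noncytotoxic concentration. An equal volume of virus at 100 TCID50/mL was added, with an untreated infected control. Plates were held at 37 °C, humidified, for 2–5 days. CPE was scored 0–4 and expressed as percent of virus control. IC50 (µg/mL), the concentration halving CPE, was read from graphic plots.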

[1] = Selectivity index, ratio of CC50 for MDCK cells to IC50 for influenza virus type A H1N1; type: functional
Outline: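 SI was computed as CC50/IC50. CC50 came from microscopic morphology scoring (0–4) of monolayers after 2–5 days at 37 °C. IC50 came from CPE scoring of cells infected at 100 TCID50/mL and treated with two-fold dilutions for 2–5 days at 37 °C. Both values were read from graphic plots.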

SMILES	CC50 (Influenza A virus) [µg/mL]	IC50 (Influenza A virus) [µg/mL]	Ratio CC50/IC50 [1]
C[C@@H]1O[C@@H](OC[C@H]2O[C@@H](Oc3c(-c4ccc(O)c(O[C@@H]5O[C@H](CO)[C@@H](O)[C@H](O)[C@H]5O)c4)oc4cc(O)cc(O)c4c3=O)[C@H](O[C@@H]3OC[C@@H](O)[C@H](O)[C@H]3O)[C@@H](O)[C@@H]2O)[C@H](O)[C@H](O)[C@H]1O [AESCUFLAVOSIDE]	108 (≈ 119 µM)	> 100	<1.1
O=c1c(O[C@@H]2O[C@H](CO)[C@@H](O)[C@H](O)[C@H]2O[C@@H]2OC[C@@H](O)[C@H](O)[C@H]2O)c(-c2ccc(O)cc2)oc2cc(O)cc(O)c12	46.9 (≈ 80.8 µM)	> 100	<0.5
COc1ccc(-c2oc3cc(O)cc(O)c3c(=O)c2O[C@@H]2O[C@H](CO)[C@@H](O)[C@H](O)[C@H]2O[C@@H]2OC[C@@H](O)[C@H](O)[C@H]2O)cc1O[C@@H]1O[C@H](CO)[C@@H](O)[C@H](O)[C@H]1O [AESCUFLAVOSIDE A]	322 (≈ 417 µM)	> 500	<0.6
O=c1c(O[C@@H]2O[C@H](CO)[C@H](O)[C@H](O)[C@H]2O)c(-c2ccc(O)cc2)oc2cc(O)cc(O)c12 [TRIFOLIN]	215 (≈ 480 µM)	> 300	<0.7
O=c1c(O[C@@H]2O[C@H](CO)[C@@H](O)[C@H](O)[C@H]2O)c(-c2ccc(O)cc2)oc2cc(O)cc(O)c12 [ASTRAGALIN]	392 (≈ 875 µM)	24.5 (≈ 54.6 µM)	16
O=c1c(O[C@@H]2O[C@H](CO)[C@@H](O)[C@H](O)[C@H]2O[C@@H]2OC[C@@H](O)[C@H](O)[C@H]2O)c(-c2ccc(O)c(O[C@@H]3O[C@H](CO)[C@@H](O)[C@H](O)[C@H]3O)c2)oc2cc(O)cc(O)c12	> 322	> 500	
C[C@@H]1O[C@@H](Oc2c(-c3ccc(O)cc3)oc3cc(O)cc(O)c3c2=O)[C@H](O)[C@H](O)[C@H]1O[C@@H]1O[C@H](CO)[C@@H](O)[C@H](O)[C@H]1O	375 (≈ 631 µM)	> 500	<0.8
O=c1c(O[C@@H]2O[C@H](CO[C@@H]3O[C@H](CO)[C@@H](O)[C@H](O)[C@H]3O)[C@@H](O)[C@H](O)[C@H]2O[C@@H]2OC[C@@H](O)[C@H](O)[C@H]2O)c(-c2ccc(O)cc2)oc2cc(O)cc(O)c12	107 (≈ 144 µM)	> 100	<1.1
NC(=O)c1ncn([C@@H]2O[C@H](CO)[C@@H](O)[C@H]2O)n1 [RIBAVIRIN]	> 125	62.5 (≈ 256 µM)	
O=c1c(O[C@@H]2O[C@H](CO)[C@@H](O)[C@H](O)[C@H]2O[C@@H]2OC[C@@H](O)[C@H](O)[C@H]2O)c(-c2ccc(O)c(O)c2)oc2cc(O)cc(O)c12	198 (≈ 331 µM)	> 200	<1
O=c1c(O[C@@H]2O[C@H](CO)[C@@H](O)[C@H](O)[C@H]2O)c(-c2ccc(O)c(O)c2)oc2cc(O)cc(O)c12 [ISOQUERCETIN]	> 400	> 500	
